We go through 19 compounds from ChEMBL document CHEMBL1152875, “Synthesis and optimization of arylsulfonylpiperazines as a novel class of inhibitors of 11 beta-hydroxysteroid dehydrogenase type 1 (11 beta-HSD1)” (Bioorg Med Chem Lett, 2009).

Each structure is given as a SMILES string. pIC50: −log10 of the molar value. Converted amounts (≈) assume the structure as drawn.

Data set [1] is described as follows: AUC in rat at 2 mg/kg, po. The conditions noted are these: plasma. Type of data set: ADME, organism-based. Details: dose 2 mg/kg, route oral.
Data set [2] is described as follows: Solubility at pH 5.0. Type of data set: physicochemical. The conditions noted are these: buffer.
Data set [3] in a line: Drug level in mesenteric fat tissue of cynomolgus monkey at 0.4 mg/kg, po after 2 hrs. The note with it: read-out: Drug uptake. Details: dose 0.4 mg/kg, route oral. Type of data set: ADME, organism-based, Macaca fascicularis, Adipose tissue. The method in brief: (§1)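 Cynomolgus monkeys were given single oral doses of 0.4, 2 or 10 mg/kg in 1% methylcellulose plus 1% Tween 80 in sterile water, with 3 animals per dose group and a vehicle group of 4. Plasma and mesenteric fat were collected 2 h post-dose. Compound level in each matrix was measured by LC/MS/MS.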

Data set [4] can be described thus: Drug level in mesenteric fat tissue of cynomolgus monkey at 2 mg/kg, po after 2 hrs. It is filed as ADME, organism-based, Macaca fascicularis, Adipose tissue. Details: dose 2 mg/kg, route oral. The note with it: read-out: Drug uptake. Summed up: as §1
Data set [5] can be described thus: Plasma concentration in cynomolgus monkey at 10 mg/kg, po after 2 hrs. It is filed as ADME, organism-based, Macaca fascicularis. Details: dose 10 mg/kg, route oral. Summed up: as §1
Data set [6] is described as follows: Plasma concentration in cynomolgus monkey at 2 mg/kg, po after 2 hrs. It is filed as ADME, organism-based, Macaca fascicularis. Further details: dose 2 mg/kg, route oral. The method in brief:
as §1

Data set [7] can be described thus: Drug level in mesenteric fat tissue of cynomolgus monkey at 10 mg/kg, po after 2 hrs. Type of data set: ADME, organism-based, Macaca fascicularis, Adipose tissue. Details: dose 10 mg/kg, route oral. The conditions noted are these: read-out: Drug uptake. Summed up: as §1
Data set [8] in a line: Plasma concentration in cynomolgus monkey at 0.4 mg/kg, po after 2 hrs. It is filed as ADME, organism-based, Macaca fascicularis. Details: dose 0.4 mg/kg, route oral. The method in brief:
as §1

A short description of data set [9]: Metabolic stability in rat liver S9 fraction assessed as compound remaining after 60 mins. The conditions noted are these: read-out: Activity. It is filed as ADME, subcellular.
The target in the next data set is Cytochrome P450 3A4 (Homo sapiens, UniProt P08684).
Cytochrome P450 3A4, sequence (P08684 whole entry): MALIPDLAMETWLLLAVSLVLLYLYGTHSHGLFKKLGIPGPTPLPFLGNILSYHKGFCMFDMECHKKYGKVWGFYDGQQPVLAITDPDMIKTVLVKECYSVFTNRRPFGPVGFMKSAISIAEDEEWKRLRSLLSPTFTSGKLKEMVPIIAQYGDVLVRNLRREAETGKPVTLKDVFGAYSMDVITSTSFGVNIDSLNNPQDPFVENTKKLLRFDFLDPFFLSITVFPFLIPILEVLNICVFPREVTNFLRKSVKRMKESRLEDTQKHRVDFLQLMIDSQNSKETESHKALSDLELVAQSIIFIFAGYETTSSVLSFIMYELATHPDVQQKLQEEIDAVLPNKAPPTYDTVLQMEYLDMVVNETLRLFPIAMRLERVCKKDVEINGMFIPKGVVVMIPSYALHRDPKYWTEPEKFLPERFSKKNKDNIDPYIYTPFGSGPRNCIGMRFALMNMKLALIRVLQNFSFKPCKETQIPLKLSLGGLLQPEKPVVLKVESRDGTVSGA
In data set [10] the target is Voltage-gated inwardly rectifying potassium channel KCNH2 (Homo sapiens, UniProt Q12809).
Voltage-gated inwardly rectifying potassium channel KCNH2, sequence (Q12809 whole entry): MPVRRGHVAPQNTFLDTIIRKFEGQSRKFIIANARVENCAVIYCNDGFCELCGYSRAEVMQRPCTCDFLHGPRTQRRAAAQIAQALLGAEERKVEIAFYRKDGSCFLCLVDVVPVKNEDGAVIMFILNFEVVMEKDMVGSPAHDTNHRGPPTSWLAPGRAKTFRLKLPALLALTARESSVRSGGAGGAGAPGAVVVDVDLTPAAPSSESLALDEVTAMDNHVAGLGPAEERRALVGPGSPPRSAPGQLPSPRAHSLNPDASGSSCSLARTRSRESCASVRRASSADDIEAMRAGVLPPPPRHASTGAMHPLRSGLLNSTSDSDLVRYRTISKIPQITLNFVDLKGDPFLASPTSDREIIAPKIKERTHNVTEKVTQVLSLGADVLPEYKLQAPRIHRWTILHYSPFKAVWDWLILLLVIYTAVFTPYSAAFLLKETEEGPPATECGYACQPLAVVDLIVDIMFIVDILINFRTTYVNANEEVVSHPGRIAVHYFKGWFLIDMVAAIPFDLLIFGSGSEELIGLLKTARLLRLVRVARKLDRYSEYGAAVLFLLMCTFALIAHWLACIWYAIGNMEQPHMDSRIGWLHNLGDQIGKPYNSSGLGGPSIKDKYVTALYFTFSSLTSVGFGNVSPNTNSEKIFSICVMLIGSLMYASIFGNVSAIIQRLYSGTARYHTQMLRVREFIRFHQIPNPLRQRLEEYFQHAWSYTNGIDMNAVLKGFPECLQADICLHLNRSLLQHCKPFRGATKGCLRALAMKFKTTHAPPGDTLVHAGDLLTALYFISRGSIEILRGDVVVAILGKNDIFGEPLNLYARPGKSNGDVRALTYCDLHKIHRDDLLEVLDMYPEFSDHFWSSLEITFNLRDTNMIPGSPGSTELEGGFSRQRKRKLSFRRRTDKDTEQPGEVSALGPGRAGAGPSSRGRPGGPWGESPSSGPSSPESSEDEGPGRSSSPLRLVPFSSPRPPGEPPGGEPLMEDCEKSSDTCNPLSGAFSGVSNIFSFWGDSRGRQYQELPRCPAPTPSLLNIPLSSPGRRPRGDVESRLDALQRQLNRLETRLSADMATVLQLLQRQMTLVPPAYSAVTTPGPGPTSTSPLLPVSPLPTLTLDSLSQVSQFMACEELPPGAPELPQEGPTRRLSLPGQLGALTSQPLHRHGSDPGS
Data set [11] is described as follows: Clearance in rat. Type of data set: ADME, organism-based. The conditions noted are these: in vivo.
The nature of data set [12]: Oral bioavailability in rat. Type of data set: ADME, organism-based. The note with it: in vivo.

In general, AUC refers to the area under the concentration-time curve, a measure of exposure. The solubility is the dissolved amount per volume that the medium holds. `CC(C)(C)c1ccc(S(=O)(=O)N2CCN(c3ccc([N+](=O)[O-])cc3)CC2)cc1`: the exposure (AUC) in data set [1] was found to be 29.8 ng·h/mL. For the same compound, the solubility in data set [2] amounted to 0.5 µg/mL (≈ 1.24 µM).

On to `C[C@@H]1CN(c2ccc([N+](=O)[O-])cc2)CCN1S(=O)(=O)c1ccc(C(C)(C)C)cc1`, for which the solubility in [2] worked out at 1.8 µg/mL (≈ 4.31 µM).

Consider `C[C@@H]1CN(CC2(C(N)=O)CC2)CCN1S(=O)(=O)c1ccc([C@](C)(O)C(F)(F)F)cc1`, for which the AUC in [1] was 638 ng·h/mL. Besides, the concentration at 2 h in [3] amounted to 105 nM; in [4], 2780 nM; in [5] it was 503 nM; in [6], 349 nM; in [7], 40700 nM; in [8], 29 nM.

Turning to `CC(c1ccncc1)N1CCN(S(=O)(=O)c2ccc(C(C)(C)C)cc2)[C@H](C)C1` (stereo not given in full), in data set [2], the solubility stood at 20.8 µg/mL (≈ 51.8 µM).

`C[C@@H]1CN(CCc2ccncc2)CCN1S(=O)(=O)c1ccc(C(C)(O)C(F)(F)F)cc1` (stereo not given in full): the remaining at 1 h in data set [9] was 59%.

Compound `C[C@@H]1CN(Cc2ccnc3ccccc23)CCN1S(=O)(=O)c1ccc(C(C)(C)C)cc1` came in with a solubility in data set [2] of 1 µg/mL (≈ 2.29 µM).

In data set [2], `C[C@@H]1CN(CCCc2ccncc2)CCN1S(=O)(=O)c1ccc(C(C)(C)C)cc1` gave a solubility of 39 µg/mL (≈ 93.8 µM).

Compound `C[C@@H]1CN(Cc2ccncc2)CCN1S(=O)(=O)c1ccc(C(C)(C)C)cc1` gave a solubility in data set [2] of 18.1 µg/mL (≈ 46.7 µM).

As to `C[C@@H]1CN(CCc2ccccn2)CCN1S(=O)(=O)c1ccc(C(C)(O)C(F)(F)F)cc1` (stereo not given in full), the remaining at 1 h in data set [9] came out at 28%.

On to `C[C@@H]1CN(CC(F)(F)c2cccnc2)CCN1S(=O)(=O)c1ccc(C(C)(O)C(F)(F)F)cc1` (stereo not given in full), for which, in [9], the remaining at 1 h was determined as 46%.

Turning to `C[C@@H]1CN(CC2(c3cccnc3)CCC2)CCN1S(=O)(=O)c1ccc(C(C)(O)C(F)(F)F)cc1` (stereo not given in full), the remaining at 1 h in data set [9] came to 61%.

Turning to `C[C@@H]1CN(CC2(c3ccncc3)CCCC2)CCN1S(=O)(=O)c1ccc(C(C)(O)C(F)(F)F)cc1` (stereo not given in full), the remaining at 1 h in data set [9] turned out to be 43%.

In the case of `C[C@@H]1CN(CC2(c3ccncc3)CCC2)CCN1S(=O)(=O)c1ccc(C(C)(O)C(F)(F)F)cc1` (stereo not given in full), the remaining at 1 h in data set [9] stood at 54%.

For the compound `C[C@@H]1CN(CC2(c3cccnc3)CCCC2)CCN1S(=O)(=O)c1ccc(C(C)(O)C(F)(F)F)cc1` (stereo not given in full), in [9], the remaining at 1 h is 60%.

Consider `C[C@@H]1CN(CC(F)(F)c2ccncc2)CCN1S(=O)(=O)c1ccc(C(C)(O)C(F)(F)F)cc1` (stereo not given in full), for which, in data set [9], the remaining at 1 h worked out at 40%.

As to `C[C@@H]1CN(CCc2ccncc2)CCN1S(=O)(=O)c1ccc(C(C)(C)C)cc1`, in data set [2], the solubility is 21.8 µg/mL (≈ 54.3 µM).

On to `C[C@@H]1CN(CC2(c3cccnc3)CC2)CCN1S(=O)(=O)c1ccc(C(C)(O)C(F)(F)F)cc1` (stereo not given in full), for which the remaining at 1 h in data set [9] turned out to be 50%.

As usually defined, the pIC50 is the negative decadic logarithm of the IC50, by convention in mol/L. For orientation: clearance means a measure of how efficiently the substance is removed, as volume per time. One may read the bioavailability as the share of a dose that reaches the circulation, judged against a reference dose that is usually intravenous. Turning to `C[C@@H]1CN(CC2(c3ccncc3)CC2)CCN1S(=O)(=O)c1ccc(C(C)(O)C(F)(F)F)cc1` (stereo not given in full), the negative logarithm of the IC50 (pIC50) against Cytochrome P450 3A4 was 5.77; in data set [10], 6.36. In data set [9], the remaining at 1 h was found to be 80%. The compound further gave a clearance in [11] of 35 mL/min/kg. Also, the bioavailability in [12] was 60%.

As for `C[C@@H]1CN(CCc2cccnc2)CCN1S(=O)(=O)c1ccc(C(C)(O)C(F)(F)F)cc1` (stereo not given in full), the remaining at 1 h in data set [9] turned out to be 67%.
